Measured values as given in ChEMBL document CHEMBL1208778, “Synthesis and anti-cancer activity of chalcone linked imidazolones” (2010).
The source made the active and inactive calls. No cut-off for these calls is given here.

What was measured:
MCF7 [1] = assay: Cell cycle arrest in human MCF7 cells assessed as accumulation at G0 phase at 10 uM after 24 hrs by FACS analysis; format: functional
Method in brief: (§1)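 MCF-7 breast carcinoma cells were exposed to 10 µM test compound for 24 h, with DMSO as the vehicle control. Cell-cycle distribution was read by FACS as the percentage of cells in G0, G1, S and G2/M.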

MCF7 [2] = assay: Cell cycle arrest in human MCF7 cells assessed as accumulation at G1 phase at 10 uM after 24 hrs by FACS analysis; format: functional; method in brief: as §1
MCF7 [3] = assay: Cell cycle arrest in human MCF7 cells assessed as accumulation at S phase at 10 uM after 24 hrs by FACS analysis; format: functional; method in brief: as §1
MCF7 [4] = assay: Cell cycle arrest in human MCF7 cells assessed as accumulation at G2/M phase at 10 uM after 24 hrs by FACS analysis; format: functional; method in brief: as §1
MCF7 [5] = assay: Cell cycle arrest in human MCF7 cells assessed as accumulation at G0 phase at 30 uM after 24 hrs by FACS analysis; format: functional
Method in brief: (§2)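 MCF-7 cells were treated at 30 µM for 24 h alongside a DMSO control. Fractions in G0, G1, S and G2/M phases were measured by FACS, and values are means of three experiments.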

MCF7 [6] = assay: Cell cycle arrest in human MCF7 cells assessed as accumulation at G1 phase at 30 uM after 24 hrs by FACS analysis; format: functional; method in brief: as §2
MCF7 [7] = assay: Cell cycle arrest in human MCF7 cells assessed as accumulation at S phase at 30 uM after 24 hrs by FACS analysis; format: functional; method in brief: as §2
MCF7 [8] = assay: Cell cycle arrest in human MCF7 cells assessed as accumulation at G2/M phase at 30 uM after 24 hrs by FACS analysis; format: functional; method in brief: as §2
MCF7 [9] = assay: Induction of apoptosis in human MCF7 cells assessed as decrease in procaspase 7 level at 30 uM after 24 hrs by Western blot analysis; format: functional, cell-based
Method in brief: (§3)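 MCF-7 breast carcinoma cells were exposed to 30 µM compound for 24 h, with CA-4 as positive control. Cell lysates were then immunoblotted with antibodies to procaspase-7 and cleavage-specific PARP, using β-actin as loading control.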

MCF7 [10] = assay: Induction of apoptosis in human MCF7 cells assessed as […] in PARP cleavage at 30 uM after 24 hrs by Western blot analysis; format: functional, cell-based; method in brief: as §3
[11] = Growth inhibition of human RPMI8266 cells; format: functional
Method in brief: (§4)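 Five-dose testing was run within the NCI (Bethesda) in vitro Anticancer Screen Program on a panel of 53 human tumour cell lines from nine cancer types. Growth inhibition is reported as GI50.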

K562 = assay: Growth inhibition of human K562 cells; format: functional; method in brief: as §4
A549 = assay: Growth inhibition of human A549 cells; format: functional; method in brief: as §4
EKVX = assay: Growth inhibition of human EKVX cells; format: functional; method in brief: as §4
HOP-62 = assay: Growth inhibition of human HOP62 cells; format: functional; method in brief: as §4
HOP-92 = assay: Growth inhibition of human HOP92 cells; format: functional; method in brief: as §4
NCI-H226 = assay: Growth inhibition of human NCI-H226 cells; format: functional; method in brief: as §4
NCI-H23 = assay: Growth inhibition of human NCI-H23 cells; format: functional; method in brief: as §4
NCI-H322M = assay: Growth inhibition of human NCI-H322M cells; format: functional; method in brief: as §4
NCI-H460 = assay: Growth inhibition of human NCI-H460 cells; format: functional; method in brief: as §4
NCI-H522 = assay: Growth inhibition of human NCI-H522 cells; format: functional; method in brief: as §4
COLO 205 = assay: Growth inhibition of human COLO205 cells; format: functional; method in brief: as §4
HCC 2998 = assay: Growth inhibition of human HCC2998 cells; format: functional; method in brief: as §4
HCT-116 = assay: Growth inhibition of human HCT116 cells; format: functional; method in brief: as §4
HCT-15 = assay: Growth inhibition of human HCT15 cells; format: functional; method in brief: as §4
HT-29 = assay: Growth inhibition of human HT-29 cells; format: functional; method in brief: as §4
KM12 = assay: Growth inhibition of human KM12 cells; format: functional; method in brief: as §4
SW-620 = assay: Growth inhibition of human SW620 cells; format: functional
Method in brief: (§5)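 Compounds that passed a preliminary screen were tested at five doses in the NCI (Bethesda) in vitro Anticancer Screen Program against a 53-line human tumour panel spanning leukemia, lung, colon, CNS, melanoma, ovarian, renal, prostate and breast. Growth inhibition is reported as GI50.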

SF-268 = assay: Growth inhibition of human SF268 cells; format: functional; method in brief: as §4
SF-295 = assay: Growth inhibition of human SF295 cells; format: functional; method in brief: as §4
SF-539 = assay: Growth inhibition of human SF539 cells; format: functional; method in brief: as §4
SNB-19 = assay: Growth inhibition of human SNB19 cells; format: functional; method in brief: as §5
SNB-75 = assay: Growth inhibition of human SNB75 cells; format: functional; method in brief: as §5
U-251 = assay: Growth inhibition of human U251 cells; format: functional; method in brief: as §5
A498 = assay: Growth inhibition of human A498 cells; format: functional; method in brief: as §4
786-0 = assay: Growth inhibition of human 786-0 cells; format: functional; method in brief: as §4
ACHN = assay: Growth inhibition of human ACHN cells; format: functional; method in brief: as §4
CAKI-1 = assay: Growth inhibition of human Caki1 cells; format: functional; method in brief: as §4
RXF 393 = assay: Growth inhibition of human RXF393 cells; format: functional; method in brief: as §4
SN12C = assay: Growth inhibition of human SN12C cells; format: functional; method in brief: as §5
TK-10 = assay: Growth inhibition of human TK10 cells; format: functional; method in brief: as §5
UO-31 = assay: Growth inhibition of human UO31 cells; format: functional; method in brief: as §5
PC-3 = assay: Growth inhibition of human PC3 cells; format: functional; method in brief: as §4
OVCAR-3 = assay: Growth inhibition of human OVCAR-3 cells; format: functional; method in brief: as §4
OVCAR-4 = assay: Growth inhibition of human OVCAR4 cells; format: functional; method in brief: as §4
OVCAR-5 = assay: Growth inhibition of human OVCAR5 cells; format: functional; method in brief: as §4
OVCAR-8 = assay: Growth inhibition of human OVCAR8 cells; format: functional; method in brief: as §4
NCI/ADR-RES = assay: Growth inhibition of human NCI/ADR-RES cells; format: functional; method in brief: as §4
SK-OV-3 = assay: Growth inhibition of human SKOV3 cells; format: functional; method in brief: as §5
MCF7 [12] = assay: Growth inhibition of human MCF7 cells; format: functional; method in brief: as §4
MDA-MB-231 = assay: Growth inhibition of human MDA-MB-231 cells; format: functional; method in brief: as §4
[13] = Growth inhibition of human Hs 578T cells; format: functional; method in brief: as §4
BT-549 = assay: Growth inhibition of human BT549 cells; format: functional; method in brief: as §4
T47D = assay: Growth inhibition of human T47D cells; format: functional; method in brief: as §5
LOX IMVI = assay: Growth inhibition of human LOXIMVI cells; format: functional; method in brief: as §4
Malme-3M = assay: Growth inhibition of human MALME-3M cells; format: functional; method in brief: as §4
M14 = assay: Growth inhibition of human M14 cells; format: functional; method in brief: as §4
MDA-MB-435 = assay: Growth inhibition of human MDA-MB-435 cells; format: functional; method in brief: as §4
SK-MEL-2 = assay: Growth inhibition of human SK-MEL-2 cells; format: functional; method in brief: as §4
SK-MEL-28 = assay: Growth inhibition of human SK-MEL-28 cells; format: functional; method in brief: as §4
SK-MEL-5 = assay: Growth inhibition of human SK-MEL-5 cells; format: functional; method in brief: as §4
UACC-257 = assay: Growth inhibition of human UACC257 cells; format: functional; method in brief: as §5
UACC-62 = assay: Growth inhibition of human UACC62 cells; format: functional; method in brief: as §5

COc1ccc(/C=C\c2cc(OC)c(OC)c(OC)c2)cc1O [COMBRETASTATIN A4]
Activity (MCF7 [1]): 9.45%
Activity (MCF7 [2]): 11.79%
Activity (MCF7 [3]): 9.96%
Activity (MCF7 [4]): 68.8%
Activity (MCF7 [5]): 11.64%
Activity (MCF7 [6]): 25.04%
Activity (MCF7 [7]): 39.63%
Activity (MCF7 [8]): 23.69%
Activity (MCF7 [9]): inactive
Activity (MCF7 [10]): inactive

COc1ccc(-c2cn(-c3cccc(C(=O)/C=C/c4ccc(O)c(OC)c4)c3)c(=O)[nH]2)cc1
GI50 [11]: 1.35 µM
GI50 (K562): 2.35 µM
GI50 (A549): 4.14 µM
GI50 (EKVX): 13.4 µM
GI50 (HOP-62): 5.15 µM
GI50 (HOP-92): 2.96 µM
GI50 (NCI-H226): 4.1 µM
GI50 (NCI-H23): 2.85 µM
GI50 (NCI-H322M): 8.2 µM
GI50 (NCI-H460): 3.23 µM
GI50 (NCI-H522): 3.48 µM
GI50 (COLO 205): 6.61 µM
GI50 (HCC 2998): 2.32 µM
GI50 (HCT-116): 1.93 µM
GI50 (HCT-15): 3.15 µM
GI50 (HT-29): 3.84 µM
GI50 (KM12): 1.77 µM
GI50 (SW-620): 2.5 µM
GI50 (SF-268): 3.4 µM
GI50 (SF-295): 13.9 µM
GI50 (SF-539): 2.25 µM
GI50 (SNB-19): 5.84 µM
GI50 (SNB-75): 4.73 µM
GI50 (U-251): 3.45 µM
GI50 (A498): 3.72 µM
GI50 (786-0): 4.53 µM
GI50 (ACHN): 3.4 µM
GI50 (CAKI-1): 4.99 µM
GI50 (RXF 393): 5.85 µM
GI50 (SN12C): 4.11 µM
GI50 (TK-10): 6.08 µM
GI50 (UO-31): 5.19 µM
GI50 (PC-3): 3.05 µM
GI50 (OVCAR-3): 2.7 µM
GI50 (OVCAR-4): 6.08 µM
GI50 (OVCAR-5): 3.38 µM
GI50 (OVCAR-8): 4.97 µM
GI50 (NCI/ADR-RES): 2.56 µM
GI50 (SK-OV-3): 4.77 µM
GI50 (MCF7 [12]): 3.18 µM
GI50 (MDA-MB-231): 5.25 µM
GI50 [13]: 4.25 µM
GI50 (BT-549): 4.57 µM
GI50 (T47D): 3.6 µM
GI50 (LOX IMVI): 2.44 µM
GI50 (Malme-3M): 4.42 µM
GI50 (M14): 5.14 µM
GI50 (MDA-MB-435): 3.35 µM
GI50 (SK-MEL-2): 5.54 µM
GI50 (SK-MEL-28): 2.03 µM
GI50 (SK-MEL-5): 2.63 µM
GI50 (UACC-257): 13.3 µM
GI50 (UACC-62): 3.96 µM
Activity (MCF7 [1]): 2.16%
Activity (MCF7 [2]): 57.66%
Activity (MCF7 [3]): 14%
Activity (MCF7 [4]): 26.18%
Activity (MCF7 [5]): 20.5%
Activity (MCF7 [6]): 54.5%
Activity (MCF7 [7]): 16%
Activity (MCF7 [8]): 9%
